Key:
Type in all cases: functional
[1] = test system: UACC-62; test: Cytotoxicity against human UACC62 cells assessed as cell growth at 10 uM after 48 hrs relative to control; settings: UACC-62, 48 h, read-out: Activity
How it was run: (§1)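 Submitted to the National Cancer Institute for a single-dose screen at 10 micromolar against 60 cancer cell lines. Growth is expressed relative to negative-control cultures.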

[2] = test system: SN12C; test: Cytotoxicity against human SN12C cells assessed as cell growth at 10 uM after 48 hrs relative to control; settings: read-out: Activity; how it was run: as §1
[3] = test system: SF-268; test: Cytotoxicity against human SF268 cells assessed as cell growth at 10 uM after 48 hrs relative to control; settings: SF-268, 48 h, read-out: Activity
How it was run: (§2)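 Run at the National Cancer Institute as a single-dose screen across its 60-cell-line cancer panel. Compound was tested at 10 micromolar, and growth was expressed as a percentage of negative-control cultures.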

[4] = test system: MOLT-4; test: Cytotoxicity against human MOLT4 cells after 48 hrs; settings: MOLT-4, 48 h
[5] = test system: 786-0; test: Cytotoxicity against human 786-0 cells assessed as cell growth at 10 uM after 48 hrs relative to control; settings: 786-0, 48 h, read-out: Activity; how it was run: as §2
[6] = test system: IGROV-1; test: Cytotoxicity against human IGROV1 cells assessed as cell growth at 10 uM after 48 hrs relative to control; settings: IGROV-1, 48 h, read-out: Activity; how it was run: as §2
[7] = test system: SNB-75; test: Cytotoxicity against human SNB75 cells assessed as cell growth at 10 uM after 48 hrs relative to control; settings: SNB-75, 48 h, read-out: Activity; how it was run: as §1
[8] = test system: HCT-15; test: Cytotoxicity against human HCT15 cells assessed as cell growth at 10 uM after 48 hrs relative to control; settings: HCT-15, 48 h, read-out: Activity; how it was run: as §2
[9] = test system: SW-620; test: Cytotoxicity against human SW620 cells assessed as cell growth at 10 uM after 48 hrs relative to control; settings: SW-620, 48 h, read-out: Activity; how it was run: as §1
[10] = test system: KM12; test: Cytotoxicity against human KM12 cells assessed as cell growth at 10 uM after 48 hrs relative to control; settings: KM12, 48 h, read-out: Activity; how it was run: as §2
[11] = test system: MDA-MB-435; test: Cytotoxicity against human MDA-MB-435 cells assessed as cell growth at 10 uM after 48 hrs relative to control; settings: MDA-MB-435, 48 h, read-out: Activity; how it was run: as §2
[12] = test system: SF-539; test: Cytotoxicity against human SF539 cells assessed as cell growth at 10 uM after 48 hrs relative to control; settings: SF-539, 48 h, read-out: Activity; how it was run: as §2
[13] = test system: HL-60(TB); test: Cytotoxicity against human HL-60(TB) cells assessed as cell growth at 10 uM after 48 hrs relative to control; settings: HL-60, 48 h, read-out: Activity
How it was run: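 Run at the NCI as a single-dose screen: each compound at 10 micromolar across the 60-cancer-cell-line panel. Growth of each cell line in compound-containing media was expressed relative to negative-control cultures.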

[14] = test system: M14; test: Cytotoxicity against human M14 cells assessed as cell growth at 10 uM after 48 hrs relative to control; settings: M14, 48 h, read-out: Activity; how it was run: as §2
[15] = test system: MOLT-4; test: Cytotoxicity against human MOLT4 cells assessed as cell growth at 10 uM after 48 hrs relative to control; settings: MOLT-4, 48 h, read-out: Activity; how it was run: as §2
[16] = test system: HCC 2998; test: Cytotoxicity against human HCC2998 cells assessed as cell growth at 10 uM after 48 hrs relative to control; settings: HCC 2998, 48 h, read-out: Activity; how it was run: as §2
[17] = test system: COLO 205; test: Cytotoxicity against human COLO205 cells assessed as cell growth at 10 uM after 48 hrs relative to control; settings: COLO 205, 48 h, read-out: Activity; how it was run: as §2
[18] = test system: T47D; test: Cytotoxicity against human T47D cells assessed as cell growth at 10 uM after 48 hrs relative to control; settings: read-out: Activity; how it was run: as §1
[19] = test system: OVCAR-3; test: Cytotoxicity against human OVCAR3 cells assessed as cell growth at 10 uM after 48 hrs relative to control; settings: OVCAR-3, 48 h, read-out: Activity; how it was run: as §2
[20] = test system: UO-31; test: Cytotoxicity against human UO31 cells assessed as cell growth at 10 uM after 48 hrs relative to control; settings: UO-31, 48 h, read-out: Activity; how it was run: as §1
[21] = test system: CCRF-CEM; test: Cytotoxicity against human CCRF-CEM cells assessed as cell growth at 10 uM after 48 hrs relative to control; settings: read-out: Activity; how it was run: as §2
[22] = test system: MCF7; test: Cytotoxicity against human MCF7 cells assessed as cell growth at 10 uM after 48 hrs relative to control; settings: MCF7, 48 h, read-out: Activity; how it was run: as §2
[23] = test system: TK-10; test: Cytotoxicity against human TK10 cells assessed as cell growth at 10 uM after 48 hrs relative to control; settings: TK-10, 48 h, read-out: Activity; how it was run: as §1
[24] = test system: NCI-H322M; test: Cytotoxicity against human NCI-H322M cells assessed as cell growth at 10 uM after 48 hrs relative to control; settings: read-out: Activity; how it was run: as §2
[25] = test system: ACHN; test: Cytotoxicity against human ACHN cells assessed as cell growth at 10 uM after 48 hrs relative to control; settings: read-out: Activity; how it was run: as §2
[26] = test system: OVCAR-8; test: Cytotoxicity against human OVCAR8 cells assessed as cell growth at 10 uM after 48 hrs relative to control; settings: OVCAR-8, 48 h, read-out: Activity; how it was run: as §2
[27] = test system: K562; test: Cytotoxicity against human K562 cells after 48 hrs; settings: K562, 48 h
[28] = test system: PC-3; test: Cytotoxicity against human PC3 cells assessed as cell growth at 10 uM after 48 hrs relative to control; settings: PC-3, 48 h, read-out: Activity; how it was run: as §2
[29] = test system: HT-29; test: Cytotoxicity against human HT-29 cells assessed as cell growth at 10 uM after 48 hrs relative to control; settings: HT-29, 48 h, read-out: Activity; how it was run: as §2
[30] = test system: BT-549; test: Cytotoxicity against human BT549 cells assessed as cell growth at 10 uM after 48 hrs relative to control; settings: BT-549, 48 h, read-out: Activity; how it was run: as §2
[31] = test system: U-251; test: Cytotoxicity against human U251 cells assessed as cell growth at 10 uM after 48 hrs relative to control; settings: U-251, 48 h, read-out: Activity; how it was run: as §1
[32] = test system: Malme-3M; test: Cytotoxicity against human MALME-3M cells assessed as cell growth at 10 uM after 48 hrs relative to control; settings: read-out: Activity; how it was run: as §2
[33] = test system: NCI-H23; test: Cytotoxicity against human NCI-H23 cells assessed as cell growth at 10 uM after 48 hrs relative to control; settings: NCI-H23, 48 h, read-out: Activity; how it was run: as §2
[34] = test system: HCT-116; test: Cytotoxicity against human HCT116 cells assessed as cell growth at 10 uM after 48 hrs relative to control; settings: HCT-116, 48 h, read-out: Activity; how it was run: as §2
[35] = Cytotoxicity against human Hs578T cells assessed as cell growth at 10 uM after 48 hrs relative to control; settings: Hs-578T, read-out: Activity; how it was run: as §2
[36] = test system: A549; test: Cytotoxicity against human A549 cells assessed as cell growth at 10 uM after 48 hrs relative to control; settings: A549, 48 h, read-out: Activity; how it was run: as §2
[37] = test system: HL-60; test: Cytotoxicity against human HL60 cells after 48 hrs; settings: HL-60, 48 h
[38] = test system: SR; test: Cytotoxicity against human SR cells after 48 hrs
How it was run: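 Dose-dependent growth inhibition was assessed at the National Cancer Institute against its cancer cell line panel as a follow-up to the 10 micromolar single-dose screen.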

SMILES | growth at 10 µM [1] [%] | growth at 10 µM [2] [%] | growth at 10 µM [3] [%] | growth at 10 µM [5] [%] | growth at 10 µM [6] [%] | growth at 10 µM [7] [%] | growth at 10 µM [8] [%] | growth at 10 µM [9] [%] | growth at 10 µM [10] [%] | growth at 10 µM [11] [%] | growth at 10 µM [12] [%] | growth at 10 µM [13] [%] | growth at 10 µM [14] [%] | growth at 10 µM [15] [%] | growth at 10 µM [16] [%] | growth at 10 µM [17] [%] | growth at 10 µM [18] [%] | growth at 10 µM [19] [%] | growth at 10 µM [20] [%] | growth at 10 µM [21] [%] | also measured
COC(=O)[C@@H](NC(=O)N[C@@H](Cc1ccccc1)C(=O)N[C@H]1CCCCNC(=O)/C=C/[C@H](Cc2ccccc2)NC1=O)C(C)C | 9.78 | 29.5 | 10.1 | 71.8 | 30.6 | -40.2 | 101 | 23.1 | 7.99 | -69.1 | -22.2 | 20.9 | 53.9 | -0.13 | 5.56 | 44.6 | 8.25 | -36.7 | 89.6 | 9.59 | GI50 [4]: 3.32 µM; growth at 10 µM [22]: 37.4%; growth at 10 µM [23]: 75%; growth at 10 µM [24]: 98.1%; growth at 10 µM [25]: 91.4%; growth at 10 µM [26]: 82%; GI50 [27]: 14.6 µM; growth at 10 µM [28]: 73.2%; growth at 10 µM [29]: 14.5%; growth at 10 µM [30]: 3.25%; growth at 10 µM [31]: 17.8%; growth at 10 µM [32]: -0.39%; growth at 10 µM [33]: 44.8%; growth at 10 µM [34]: 11.6%; growth at 10 µM [35]: 24.9%; growth at 10 µM [36]: 68.6%; GI50 [37]: 4.34 µM; GI50 [38]: 2.78 µM
COC(=O)[C@@H](NC(=O)N[C@H](C(=O)N[C@H]1CCCCNC(=O)/C=C/[C@H](C(C)C)NC1=O)C(C)C)C(C)C | 13.3 | 15.8 | -20.1 | 83.3 | 33.4 | -34.6 | 98.2 | 30.3 | 1.78 | -55.5 | -19.4 | 27.2 | 64.5 | 10.2 | -0.39 | 51.7 | -31.7 | -39.6 | 82.2 | 15.1 | GI50 [4]: 4.73 µM; growth at 10 µM [22]: 42.8%; growth at 10 µM [23]: 85.8%; growth at 10 µM [24]: 77%; growth at 10 µM [25]: 96.4%; growth at 10 µM [26]: 86.4%; GI50 [27]: 6.12 µM; growth at 10 µM [28]: 62%; growth at 10 µM [29]: 11.7%; growth at 10 µM [30]: 5.44%; growth at 10 µM [31]: 8.29%; growth at 10 µM [32]: 29.9%; growth at 10 µM [33]: 34.2%; growth at 10 µM [34]: 21.2%; growth at 10 µM [35]: 4.52%; growth at 10 µM [36]: 42.1%; GI50 [37]: 5.41 µM; GI50 [38]: 5.13 µM
COC(=O)[C@@H](NC(=O)N[C@H](C(=O)N[C@H]1CCCCNC(=O)/C=C/[C@H](Cc2c[nH]c3ccccc23)NC1=O)C(C)C)C(C)C | 60.7 | 2.96 | 9.42 | 83.9 | 24.7 | -34 | 109 | 58.3 | 74.5 | -81.5 | -14.4 | 17.6 | 86.7 | 8.54 | 44.2 | 58.9 | -9.26 | -42.9 | 94.3 | 15.8 | growth at 10 µM [22]: 48.5%; growth at 10 µM [23]: 94.1%; growth at 10 µM [24]: 76.2%; growth at 10 µM [25]: 90.8%; growth at 10 µM [26]: 97.1%; growth at 10 µM [28]: 76.3%; growth at 10 µM [29]: 3.42%; growth at 10 µM [30]: 8.05%; growth at 10 µM [31]: 27.4%; growth at 10 µM [32]: 47.9%; growth at 10 µM [33]: 38.2%; growth at 10 µM [34]: 37.4%; growth at 10 µM [35]: 9.21%; growth at 10 µM [36]: 77.5%

Source: ChEMBL document CHEMBL3612027, “Substrate-guided optimization of the syringolins yields potent proteasome inhibitors with activity against leukemia cell lines” (Bioorg Med Chem, 2015)
